Assay results taken from ChEMBL document CHEMBL1143924, “Discovery of 2-amino-6-carboxamidobenzothiazoles as potent Lck inhibitors” (Bioorg Med Chem Lett, 2008).

How the values were obtained:
Format in all cases: functional, cell-based
[1] = system: BaF3; experiment: Antiproliferative activity against Lck transformed mouse BaF3 cells after 48 hrs by luciferase assay; conditions: BaF3, 48 h
Method in brief: (§1)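 BaF3 cells transformed with the named kinase, 25,000 cells per well, exposed to serial inhibitor dilutions or DMSO for 48 h. Luciferase expression, read by Bright-Glo luminescence, served as the measure of proliferation/survival.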

[2] = system: Jurkat; experiment: Inhibition of ant-CD3+CD28 antibodies induced IL2 promoter activity in human Jurkat cells after 5 hrs
Method in brief: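 Wells coated with anti-mouse IgG in sodium bicarbonate buffer, then loaded with OKT3 (mouse anti-human CD3) and mouse anti-human CD28 antibodies, then washed. Jurkat cells carrying IL-2 promoter-driven luciferase, 100,000 per well, incubated 5 h on the bound antibodies. Luciferase read-out by Bright-Glo.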

[3] = system: Jurkat; experiment: Inhibition of phorbol myristate acetate and ionomycin induced IL2 promoter activity in human Jurkat cells after 5 hrs
Method in brief: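 Jurkat IL-2 promoter-luciferase cells, 50,000 per well, stimulated with PMA plus ionomycin, added as an equal volume of solution containing PMA at 40 ng/mL (concentration before mixing). IL-2 promoter activity read as luciferase signal by Bright-Glo.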

[4] = system: BaF3; experiment: Antiproliferative activity against Lyn transformed mouse BaF3 cells; method in brief: as §1
[5] = system: BaF3; experiment: Antiproliferative activity against JAK3 transformed mouse BaF3 cells; method in brief: as §1
[6] = system: BaF3; experiment: Antiproliferative activity against FLT3 transformed mouse BaF3 cells; method in brief: as §1
[7] = system: BaF3; experiment: Antiproliferative activity against KDR transformed mouse BaF3 cells; method in brief: as §1
[8] = system: BaF3; experiment: Antiproliferative activity against Alk transformed mouse BaF3 cells; method in brief: as §1
[9] = system: BaF3; experiment: Antiproliferative activity against Sky transformed mouse BaF3 cells; method in brief: as §1
[10] = system: BaF3; experiment: Antiproliferative activity against FGFR3 transformed mouse BaF3 cells; method in brief: as §1
[11] = system: BaF3; experiment: Antiproliferative activity against Src transformed mouse BaF3 cells; method in brief: as §1
[12] = system: BaF3; experiment: Antiproliferative activity against InsR transformed mouse BaF3 cells; method in brief: as §1

Compound | IC50 [1] [nM] | further results
Cc1ccc(NC(=O)c2cccc(C(F)(F)F)c2)cc1NC(=O)c1ccc2nc(N(C)C(=O)OC(C)(C)C)sc2c1 | 955 | 
Cc1ccc(NC(=O)c2cccc(C(F)(F)F)c2)cc1NC(=O)c1ccc2nc(NC(=O)OC(C)(C)C)sc2c1 | 36 | 
Cc1ccc(NC(=O)c2cccc(C(F)(F)F)c2)cc1NC(=O)c1ccc2nc(NC(=O)NC3CCCC3)sc2c1 | 16 | IC50 [2]: 62 nM; IC50 [3]: 812 nM
Cc1ccc(NC(=O)c2cccc(C(F)(F)F)c2)cc1NC(=O)c1ccc2nc(NCCN3CCN(C)CC3)sc2c1 | 58 | 
COc1ccc(OC(=O)Nc2nc3ccc(C(=O)Nc4cc(NC(=O)c5cccc(C(F)(F)F)c5)ccc4C)cc3s2)cc1 | 131 | 
Cc1ccc(NC(=O)c2cccc(C(F)(F)F)c2)cc1NC(=O)c1ccc2nc(NC(=O)Nc3cccnc3)sc2c1 | 125 | 
CCNC(=O)Nc1nc2ccc(C(=O)Nc3cc(NC(=O)c4cccc(OC)c4)ccc3C)cc2s1 | 158 | 
CCNC(=O)Nc1nc2ccc(C(=O)Nc3cc(NC(=O)c4ccc(Cl)c(C(F)(F)F)c4)ccc3C)cc2s1 | 50 | 
CCNC(=O)Nc1nc2ccc(C(=O)Nc3cc(NC(=O)c4cccc(Cl)c4)ccc3C)cc2s1 | 104 | 
CCNC(=O)Nc1nc2ccc(C(=O)Nc3cc(NC(=O)c4cc(-n5cnc(C)c5)cc(C(F)(F)F)c4)ccc3C)cc2s1 | 15 | 
CCNC(=O)Nc1nc2ccc(C(=O)Nc3cc(NC(=O)c4cc(N5CCN(C)CC5)cc(C(F)(F)F)c4)ccc3C)cc2s1 | 19 | 
Cc1cc(Nc2nc3ccc(C(=O)Nc4cc(NC(=O)c5cccc(C(F)(F)F)c5)ccc4C)cc3s2)nc(C)n1 | 0.6 | 
CNC(=O)Nc1nc2ccc(C(=O)Nc3cc(NC(=O)c4cccc(C(F)(F)F)c4)ccc3C)cc2s1 | 21 | IC50 [4]: 94 nM; IC50 [5]: 5010 nM; IC50 [6]: 3140 nM; IC50 [7]: 1610 nM; IC50 [8]: 1630 nM; IC50 [9]: 1100 nM; IC50 [10]: 1980 nM; IC50 [11]: 301 nM; IC50 [12]: 1280 nM
Cc1cc(Br)c(NC(=O)c2cccc(C(F)(F)F)c2)cc1NC(=O)c1ccc2nc(NCCN3CCOCC3)sc2c1 | 2100 | 
COCCOC(=O)Nc1nc2ccc(C(=O)Nc3cc(NC(=O)c4cccc(C(F)(F)F)c4)ccc3C)cc2s1 | 8 | IC50 [2]: 12 nM; IC50 [3]: 438 nM
CCNC(=O)Nc1nc2ccc(C(=O)Nc3cc(NC(=O)c4cccc(C)c4)ccc3C)cc2s1 | 112 | 
Cc1ccnc(Nc2nc3ccc(C(=O)Nc4cc(NC(=O)c5cccc(C(F)(F)F)c5)ccc4C)cc3s2)c1 | 16 | 
Cc1ccc(NC(=O)c2cccc(C(F)(F)F)c2)cc1NC(=O)c1ccc2nc(Nc3cnccn3)sc2c1 | 4 | 
CCNC(=O)N(C)c1nc2ccc(C(=O)Nc3cc(NC(=O)c4cccc(C(F)(F)F)c4)ccc3C)cc2s1 | > 10000 | 
Cc1ccc(NC(=O)c2cccc(C(F)(F)F)c2)cc1NC(=O)c1ccc2nc(N)sc2c1 | 170 | 
Cc1ccc(NC(=O)c2cccc(C(F)(F)F)c2)cc1NC(=O)c1ccc2nc(NC(=O)Oc3ccccc3)sc2c1 | 112 | 
Cc1ccc(NC(=O)c2cccc(C(F)(F)F)c2)cc1NC(=O)c1ccc2nc(NC(=O)Nc3ccccc3)sc2c1 | 94 | 

More lines, main results first:

IC50 [1] [nM] | Compound | further results
118 | CCNC(=O)Nc1nc2ccc(C(=O)Nc3cc(C(=O)Nc4cccc(C(F)(F)F)c4)ccc3C)cc2s1 | 
139 | Cc1ccc(C(=O)Nc2cccc(C(F)(F)F)c2)cc1NC(=O)c1ccc2nc(NC(=O)NC3CCCC3)sc2c1 | 
30 | COC(=O)Nc1nc2ccc(C(=O)Nc3cc(NC(=O)c4cccc(C(F)(F)F)c4)ccc3C)cc2s1 | IC50 [2]: 36 nM; IC50 [3]: 851 nM
16 | CCNC(=O)Nc1nc2ccc(C(=O)Nc3cc(NC(=O)c4cccc(C(F)(F)F)c4)ccc3C)cc2s1 | IC50 [2]: 44 nM; IC50 [3]: 373 nM
78 | Cc1ccc(NC(=O)c2cccc(C(F)(F)F)c2)cc1NC(=O)c1ccc2nc(NCCCN3CCOCC3)sc2c1 | 
81 | Cc1ccc(NC(=O)c2cccc(C(F)(F)F)c2)cc1NC(=O)c1ccc2nc(NCCCN(C)C)sc2c1 | 
8 | Cc1cc(Nc2nc3ccc(C(=O)Nc4cc(NC(=O)c5cccc(C(F)(F)F)c5)ccc4C)cc3s2)no1 | 
9 | CCNC(=O)Nc1nc2ccc(C(=O)Nc3cc(NC(=O)c4ccnc(C(C)(C)C)c4)ccc3C)cc2s1 | 
30 | Cc1ccc(NC(=O)c2cccc(C(F)(F)F)c2)cc1NC(=O)c1ccc2nc(NC(=O)OC(C)C)sc2c1 | IC50 [4]: 268 nM; IC50 [5]: > 10000 nM; IC50 [6]: > 10000 nM; IC50 [7]: 3280 nM; IC50 [8]: 6110 nM; IC50 [9]: 2440 nM; IC50 [10]: 12600 nM; IC50 [11]: 517 nM; IC50 [12]: 13500 nM
7 | CCNC(=O)Nc1nc2ccc(C(=O)Nc3cc(NC(=O)c4cc(F)cc(C(F)(F)F)c4)ccc3C)cc2s1 | 
12 | CCNC(=O)Nc1nc2ccc(C(=O)Nc3cc(NC(=O)c4ccc(C(C)(C)C)s4)ccc3C)cc2s1 | 
53 | Cc1cc(C)nc(Nc2nc3ccc(C(=O)Nc4cc(NC(=O)c5cccc(C(F)(F)F)c5)ccc4C)cc3s2)n1 | 
